Source: ChEMBL document CHEMBL3997791, “Nanomolar-Potency Aminophenyl-1,3,5-triazine Activators of the Cystic Fibrosis Transmembrane Conductance Regulator (CFTR) Chloride Channel for Prosecretory Therapy of Dry Eye Diseases” (J Med Chem, 2017)
Active and inactive are the calls of the source. No cut-off for these calls is given here.

Experiments:
[1] = molecular target: T1, Cystic fibrosis transmembrane conductance regulator (Homo sapiens, UniProt P13569); experiment: Activation of CFTR in human primary bronchial epithelial cells assessed as increase in short-circuit current up to 10 uM measured after 10 mins in absence of forskolin by voltage clamp method
[2] = test system: Mus musculus; experiment: Induction of tear secretion in mouse lacking functional CFTR up to 250 pmol administered as single topical dose up to 6 hrs by phenol red thread test; conditions: in vivo, topical_or_ocular
Summary of the method: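 CF mice lacking functional CFTR; single ocular dose of 250 pmol in 2.5 μL ophthalmic vehicle, both eyes, vehicle control. Tear volume by phenol red thread 10 s in lateral canthus under isoflurane, measured before and at timed points after dosing. 5 mice, 10 eyes per condition.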

[3] = Metabolic stability in rat hepatic microsomes assessed as parent compound remaining at 5 uM after 15 mins in presence of NADPH by LC-MS analysis; type: ADME, Microsome; conditions: liver microsomes, read-out: Stability
Summary of the method: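 Compound at 5 μM incubated at 37 °C with rat liver microsomes (1 mg/mL) in potassium phosphate buffer with 1 mM NADPH; quenched with ice-cold EtOAc, centrifuged, supernatant analysed by LC/MS (C18, water/acetonitrile with 0.1% formic acid gradient, UV 254 nm) for parent remaining; mean ± SEM, n = 3.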

[4] = Chemical stability in opthalmic vehicle containing 0.3% CMC in Ringer's solution at 100 uM up to 24 hrs at 40 degC by LC-MS analysis; type: physicochemical
Summary of the method: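 Compound dissolved at 100 μM in ophthalmic vehicle (0.3% CMC in Ringer's solution), held 24 h at 40 °C; chemical integrity checked by LC/MS.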

[5] = test system: Mus musculus; experiment: Induction of tear secretion in mouse at 250 pmol administered as single topical dose after 12 to 24 hrs by phenol red thread test; type: functional
Summary of the method: (§1)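 Mice 8–12 weeks (25–35 g); single ocular dose of 250 pmol (100 μM) in 2.5 μL vehicle (0.3% CMC in Ringer's), both eyes treated identically, vehicle control. Tear volume by phenol red thread, 10 s in lateral canthus under isoflurane, before and at set times after dosing. 5 mice, 10 eyes per condition; two-way ANOVA with Dunnett test.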

[6] = test system: Mus musculus; experiment: Induction of tear secretion in mouse at 250 pmol administered as single topical dose up to 8 hrs by phenol red thread test; type: functional; summary of the method: as §1
[7] = molecular target: T1, Cystic fibrosis transmembrane conductance regulator; experiment: Activation of CFTR in human primary bronchial epithelial cells assessed as increase in forskolin-stimulated short-circuit current at 0.1 uM preincubated for 10 mins followed by forskolin addition by voltage clamp method

T1 sequence (P13569 whole entry, looked up): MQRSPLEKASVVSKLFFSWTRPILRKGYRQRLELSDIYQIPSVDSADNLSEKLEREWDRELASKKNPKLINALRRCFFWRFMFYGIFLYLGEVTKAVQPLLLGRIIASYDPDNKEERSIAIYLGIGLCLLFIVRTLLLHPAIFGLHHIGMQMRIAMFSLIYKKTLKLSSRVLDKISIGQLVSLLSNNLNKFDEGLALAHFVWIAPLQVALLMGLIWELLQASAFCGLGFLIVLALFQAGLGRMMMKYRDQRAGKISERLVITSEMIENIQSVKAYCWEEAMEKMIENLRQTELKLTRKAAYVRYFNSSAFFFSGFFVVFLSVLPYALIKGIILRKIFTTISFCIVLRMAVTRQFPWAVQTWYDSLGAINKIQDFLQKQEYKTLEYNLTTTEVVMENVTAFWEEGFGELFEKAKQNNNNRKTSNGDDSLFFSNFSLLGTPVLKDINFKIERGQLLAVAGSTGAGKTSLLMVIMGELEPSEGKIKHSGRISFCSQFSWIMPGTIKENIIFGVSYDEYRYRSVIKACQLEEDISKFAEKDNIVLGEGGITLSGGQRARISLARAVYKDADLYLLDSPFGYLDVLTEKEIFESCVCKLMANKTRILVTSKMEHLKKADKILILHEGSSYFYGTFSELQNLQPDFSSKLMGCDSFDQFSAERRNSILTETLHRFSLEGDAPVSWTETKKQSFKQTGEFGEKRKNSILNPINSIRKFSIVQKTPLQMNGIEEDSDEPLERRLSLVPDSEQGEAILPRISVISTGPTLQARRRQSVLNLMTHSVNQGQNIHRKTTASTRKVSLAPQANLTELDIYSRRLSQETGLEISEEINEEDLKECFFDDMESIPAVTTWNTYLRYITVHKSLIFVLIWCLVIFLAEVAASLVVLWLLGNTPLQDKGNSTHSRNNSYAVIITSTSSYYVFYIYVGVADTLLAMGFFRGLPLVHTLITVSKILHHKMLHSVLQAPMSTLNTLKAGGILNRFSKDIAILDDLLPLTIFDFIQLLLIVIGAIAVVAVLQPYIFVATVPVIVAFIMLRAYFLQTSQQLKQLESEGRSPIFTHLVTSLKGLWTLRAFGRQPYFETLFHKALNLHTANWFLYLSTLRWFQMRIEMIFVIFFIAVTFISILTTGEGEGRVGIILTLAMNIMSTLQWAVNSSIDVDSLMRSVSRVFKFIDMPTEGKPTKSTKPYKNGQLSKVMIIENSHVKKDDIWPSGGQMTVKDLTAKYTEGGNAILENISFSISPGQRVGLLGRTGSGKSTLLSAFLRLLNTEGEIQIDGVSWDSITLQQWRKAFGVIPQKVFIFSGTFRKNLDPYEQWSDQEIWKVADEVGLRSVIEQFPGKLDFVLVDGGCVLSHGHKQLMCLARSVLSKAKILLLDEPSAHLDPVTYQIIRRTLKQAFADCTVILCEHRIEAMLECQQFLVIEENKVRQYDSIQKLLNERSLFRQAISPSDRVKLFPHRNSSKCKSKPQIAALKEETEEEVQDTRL

**Q.** For `CNc1nc(Nc2ccccc2)nc(OCC(F)(F)C(F)F)n1`, which Activity [1] is on record?
**A.** Its Activity is “inactive”.

**Q.** And the Activity [2]?
**A.** The Activity was “Non-Toxic”.

**Q.** And the remaining at […], 5 µM [3]?
**A.** Its remaining at […], 5 µM is < 40%.

**Q.** And the Stability [4]?
**A.** Its Stability is “Stable”.

**Q.** And the Activity [5]?
**A.** The Activity was “inactive”.

**Q.** What about the Activity [6] of the same molecule?
**A.** The Activity was “Active”.

**Q.** What about the Activity [7] of the same molecule?
**A.** Its Activity is “Active”.
